Results reported in ChEMBL document CHEMBL2375307, “Synthesis and identification of β-aryloxyquinoline based diversely fluorine substituted N-aryl quinolone derivatives as a new class of antimicrobial, antituberculosis and antioxidant agents” (Eur J Med Chem, 2013).
≈ marks a conversion by molar mass, not a printed value.

Legend:
Bacillus subtilis = assay: Antibacterial activity against Bacillus subtilis MTCC 441 assessed as growth inhibition after overnight incubation by NCCLS broth microdilution method; type: functional
Procedure, shortened: (§1)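 Broth microdilution per NCCLS in Mueller Hinton broth, compounds diluted in DMSO. Primary screen at 500, 250 and 200 µg/mL; actives retested at 100, 62.5, 50, 25 and 12.5 µg/mL. Tubes incubated overnight at 37 °C. […] Non-growing tubes subcultured overnight at 37 °C to judge bacteriostatic versus bactericidal action.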

Escherichia coli = assay: Antibacterial activity against Escherichia coli MTCC 443 assessed as growth inhibition after overnight incubation by NCCLS broth microdilution method; type: functional; procedure, shortened: as §1
Aspergillus fumigatus = assay: Antifungal activity against Aspergillus fumigatus MTCC 3008 assessed as growth inhibition after overnight incubation by NCCLS broth microdilution method; type: functional; procedure, shortened: as §1
Vibrio cholerae = assay: Antibacterial activity against Vibrio cholerae MTCC 3906 assessed as growth inhibition after overnight incubation by NCCLS broth microdilution method; type: functional
Candida albicans = assay: Antifungal activity against Candida albicans MTCC 227 assessed as growth inhibition after overnight incubation by NCCLS broth microdilution method; type: functional; procedure, shortened: as §1
Salmonella typhi = assay: Antibacterial activity against Salmonella typhi MTCC 98 assessed as growth inhibition after overnight incubation by NCCLS broth microdilution method; type: functional, Salmonella enterica subsp. enterica serovar Typhi; settings: Salmonella enterica
Streptococcus pneumoniae = assay: Antibacterial activity against Streptococcus pneumoniae MTCC 1936 assessed as growth inhibition after overnight incubation by NCCLS broth microdilution method; type: functional; procedure, shortened: as §1
Clostridium tetani = assay: Antibacterial activity against Clostridium tetani MTCC 449 assessed as growth inhibition after overnight incubation by NCCLS broth microdilution method; type: functional
[1] = Antioxidant activity of the compound assessed as ascorbic acid equivalent of ferric tripyridyl triazine reducing activity at 200 ug/mL after 15 mins by FRAP assay; type: functional
Procedure, shortened: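 FRAP, modified Benzie and Strain method. Fe(III)-TPTZ reagent made with TPTZ in 40 mM HCl, FeCl3 solution and acetate buffer pH 3.6. 200 µL sample solution mixed with 3 mL reagent and held 15 min at 37 °C. Fe(II)-TPTZ read at 593 nm against an ascorbic acid standard, expressed as ascorbic acid equivalents (mmol/100 g compound).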

[2] = tested on: Mycobacterium tuberculosis; assay: Antitubercular activity against Mycobacterium tuberculosis H37Rv assessed as growth inhibition at 250 ug/mL after 12 to 28 days by Lowenstein-Jensen method relative to control; type: functional; settings: read-out: GI
Procedure, shortened: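 Modified Lowenstein-Jensen method. Compound at 250 in DMSO added to liquid L-J medium, then sterilized by inspissation and incubated 24 h at 37 °C. Streaked with H37Rv harvested in 0.85% saline (5 × 10⁴ bacilli/tube) and incubated at 37 °C. Colonies read at 12, 22 and 28 days versus drug-free control; no colonies or <20 colonies scored as inhibition.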

Row | Compound | MIC (Bacillus subtilis) [µg/mL] | MIC (Escherichia coli) [µg/mL] | MIC (Aspergillus fumigatus) [µg/mL] | MIC (Vibrio cholerae) [µg/mL] | MIC (Candida albicans) [µg/mL] | MIC (Salmonella typhi) [µg/mL] | MIC (Streptococcus pneumoniae) [µg/mL] | MIC (Clostridium tetani) [µg/mL] | Activity [1] [equiv] | inhibition of growth at 250 µg/mL [2] [%]
1 | Cc1ccc2nc(Oc3ccc(C#N)cc3)c(C=O)cc2c1 | 100 (≈ 347 µM) | 62.5 (≈ 217 µM) | 250 (≈ 867 µM) | 125 (≈ 434 µM) | > 1000 | 125 (≈ 434 µM) | 200 (≈ 694 µM) | 100 (≈ 347 µM) | 16 | 26
2 | Cc1ccc2nc(Oc3ccc(C#N)cc3)c(C3C(C#N)=C(N)N(c4ccc(F)c(F)c4)C4=C3C(=O)CCC4)cc2c1 (stereo unspecified) | 200 (≈ 357 µM) | 200 (≈ 357 µM) | 500 (≈ 894 µM) | 200 (≈ 357 µM) | 250 (≈ 447 µM) | 250 (≈ 447 µM) | 250 (≈ 447 µM) | 100 (≈ 179 µM) | 243 | 27
3 | O=C(O)c1cn(C2CC2)c2cc(N3CCNCC3)c(F)cc2c1=O [CIPROFLOXACIN] |  | 25 (≈ 75.4 µM) |  | 25 (≈ 75.4 µM) |  | 25 (≈ 75.4 µM) | 50 (≈ 151 µM) |  |  | 
4 | COc1ccc2nc(Oc3ccc(C#N)cc3)c(C3C(C#N)=C(N)N(c4cccc(C(F)(F)F)c4)C4=C3C(=O)CC(C)(C)C4)cc2c1 (stereo unspecified) | 250 (≈ 393 µM) | 125 (≈ 197 µM) | 500 (≈ 787 µM) | 250 (≈ 393 µM) | 1000 (≈ 1570 µM) | 200 (≈ 315 µM) | 200 (≈ 315 µM) | 500 (≈ 787 µM) | 14.3 | 62
5 | COc1ccc2nc(Oc3ccc(C#N)cc3)c(C3C(C#N)=C(N)N(c4ccc(F)c(F)c4)C4=C3C(=O)CC(C)(C)C4)cc2c1 (stereo unspecified) | 250 (≈ 414 µM) | 62.5 (≈ 104 µM) | > 1000 | 100 (≈ 166 µM) | > 1000 | 200 (≈ 331 µM) | 250 (≈ 414 µM) | 250 (≈ 414 µM) | 153 | 24
6 | N#CC1=C(N)N(c2cccc(C(F)(F)F)c2)C2=C(C(=O)CCC2)C1c1cc2ccccc2nc1Oc1ccc(C#N)cc1 (stereo unspecified) | 100 (≈ 173 µM) | 200 (≈ 346 µM) | 1000 (≈ 1730 µM) | 250 (≈ 433 µM) | 1000 (≈ 1730 µM) | 250 (≈ 433 µM) | 125 (≈ 216 µM) | 250 (≈ 433 µM) | 270 | 52
7 | NYSTATIN |  |  | 100 |  | 100 |  |  |  |  | 
8 | COc1ccc2nc(Oc3ccc(C#N)cc3)c(C3C(C#N)=C(N)N(c4cc(F)ccc4F)C4=C3C(=O)CC(C)(C)C4)cc2c1 (stereo unspecified) | 250 (≈ 414 µM) | 200 (≈ 331 µM) | > 1000 | 200 (≈ 331 µM) | > 1000 | 250 (≈ 414 µM) | 250 (≈ 414 µM) | 200 (≈ 331 µM) | 25.4 | 54
9 | Cc1ccc2nc(Oc3ccc(C#N)cc3)c(C3C(C#N)=C(N)N(c4ccc(F)c(F)c4)C4=C3C(=O)CC(C)(C)C4)cc2c1 (stereo unspecified) | 250 (≈ 425 µM) | 200 (≈ 340 µM) | 1000 (≈ 1700 µM) | 250 (≈ 425 µM) | > 1000 | 250 (≈ 425 µM) | 200 (≈ 340 µM) | 250 (≈ 425 µM) | 122 | 32
10 | CC1(C)CC(=O)C2=C(C1)N(c1cc(F)ccc1F)C(N)=C(C#N)C2c1cc2ccccc2nc1Oc1ccc(C#N)cc1 (stereo unspecified) | 250 (≈ 436 µM) | 250 (≈ 436 µM) | 1000 (≈ 1740 µM) | 250 (≈ 436 µM) | 500 (≈ 872 µM) | 250 (≈ 436 µM) | 100 (≈ 174 µM) | 200 (≈ 349 µM) | 84.4 | 21
11 | COc1ccc2nc(Oc3ccc(C#N)cc3)c(C=O)cc2c1 | 250 (≈ 822 µM) | 250 (≈ 822 µM) | 1000 (≈ 3290 µM) | 250 (≈ 822 µM) | 1000 (≈ 3290 µM) | 100 (≈ 329 µM) | 200 (≈ 657 µM) | 200 (≈ 657 µM) | 47 | 11
12 | CC1(C)CC(=O)C2=C(C1)N(c1cccc(C(F)(F)F)c1)C(N)=C(C#N)C2c1cc2ccccc2nc1Oc1ccc(C#N)cc1 (stereo unspecified) | 250 (≈ 413 µM) | 250 (≈ 413 µM) | 1000 (≈ 1650 µM) | 200 (≈ 330 µM) | 1000 (≈ 1650 µM) | 200 (≈ 330 µM) | 200 (≈ 330 µM) | 200 (≈ 330 µM) | 20.2 | 45
13 | Cc1ccc2nc(Oc3ccc(C#N)cc3)c(C3C(C#N)=C(N)N(c4cc(F)ccc4F)C4=C3C(=O)CCC4)cc2c1 (stereo unspecified) | 125 (≈ 223 µM) | 100 (≈ 179 µM) | > 1000 | 62.5 (≈ 112 µM) | 250 (≈ 447 µM) | 50 (≈ 89.4 µM) | 250 (≈ 447 µM) | 200 (≈ 357 µM) | 239 | 80
14 | CCn1cc(C(=O)O)c(=O)c2cc(F)c(N3CCNCC3)cc21 [NORFLOXACIN] | 100 (≈ 313 µM) | 10 (≈ 31.3 µM) |  | 10 (≈ 31.3 µM) |  | 10 (≈ 31.3 µM) | 10 (≈ 31.3 µM) | 50 (≈ 157 µM) |  | 
15 | COc1ccc2nc(Oc3ccc(C#N)cc3)c(C3C(C#N)=C(N)N(c4cc(F)ccc4F)C4=C3C(=O)CCC4)cc2c1 (stereo unspecified) | 200 (≈ 347 µM) | 250 (≈ 434 µM) | 1000 (≈ 1740 µM) | 250 (≈ 434 µM) | 1000 (≈ 1740 µM) | 100 (≈ 174 µM) | 125 (≈ 217 µM) | 125 (≈ 217 µM) | 278 | 35
16 | N#CC1=C(N)N(c2cc(F)ccc2F)C2=C(C(=O)CCC2)C1c1cc2ccccc2nc1Oc1ccc(C#N)cc1 (stereo unspecified) | 100 (≈ 183 µM) | 100 (≈ 183 µM) | 250 (≈ 458 µM) | 200 (≈ 367 µM) | > 1000 | 250 (≈ 458 µM) | 250 (≈ 458 µM) | 125 (≈ 229 µM) | 16.4 | 10
17 | N#Cc1ccc(Oc2nc3ccc(Cl)cc3cc2C=O)cc1 | 125 (≈ 405 µM) | 250 (≈ 810 µM) | 250 (≈ 810 µM) | 200 (≈ 648 µM) | > 1000 | 200 (≈ 648 µM) | 125 (≈ 405 µM) | 125 (≈ 405 µM) | 34.9 | 61
18 | COC1=CC(=O)C[C@@H](C)[C@]12Oc1c(Cl)c(OC)cc(OC)c1C2=O [GRISEOFULVIN] |  |  | 100 (≈ 283 µM) |  | 500 (≈ 1420 µM) |  |  |  |  | 
19 | COc1ccc2nc(Oc3ccc(C#N)cc3)c(C3C(C#N)=C(N)N(c4ccc(F)c(F)c4)C4=C3C(=O)CCC4)cc2c1 (stereo unspecified) | 200 (≈ 347 µM) | 500 (≈ 869 µM) | 1000 (≈ 1740 µM) | 250 (≈ 434 µM) | 1000 (≈ 1740 µM) | 500 (≈ 869 µM) | 200 (≈ 347 µM) | 200 (≈ 347 µM) | 369 | 88
20 | COc1ccc2nc(Oc3ccc(C#N)cc3)c(C3C(C#N)=C(N)N(c4cccc(C(F)(F)F)c4)C4=C3C(=O)CCC4)cc2c1 (stereo unspecified) | 200 (≈ 329 µM) | 200 (≈ 329 µM) | 1000 (≈ 1650 µM) | 100 (≈ 165 µM) | 500 (≈ 823 µM) | 125 (≈ 206 µM) | 125 (≈ 206 µM) | 500 (≈ 823 µM) | 260 | 23
21 | Cc1ccc2nc(Oc3ccc(C#N)cc3)c(C3C(C#N)=C(N)N(c4cccc(C(F)(F)F)c4)C4=C3C(=O)CCC4)cc2c1 (stereo unspecified) | 200 (≈ 338 µM) | 250 (≈ 423 µM) | > 1000 | 100 (≈ 169 µM) | 250 (≈ 423 µM) | 250 (≈ 423 µM) | 250 (≈ 423 µM) | 125 (≈ 211 µM) | 253 | 38
22 | CC1(C)CC(=O)C2=C(C1)N(c1ccc(F)c(F)c1)C(N)=C(C#N)C2c1cc2ccccc2nc1Oc1ccc(C#N)cc1 (stereo unspecified) | 200 (≈ 349 µM) | 125 (≈ 218 µM) | 500 (≈ 872 µM) | 100 (≈ 174 µM) | 500 (≈ 872 µM) | 200 (≈ 349 µM) | 200 (≈ 349 µM) | 100 (≈ 174 µM) | 19.6 | 64
23 | N#CC1=C(N)N(c2ccc(F)c(F)c2)C2=C(C(=O)CCC2)C1c1cc2ccccc2nc1Oc1ccc(C#N)cc1 (stereo unspecified) | 250 (≈ 458 µM) | 100 (≈ 183 µM) | > 1000 | 100 (≈ 183 µM) | 250 (≈ 458 µM) | 125 (≈ 229 µM) | 100 (≈ 183 µM) | 100 (≈ 183 µM) | 193 | 75
24 | CC1(C)S[C@@H]2[C@H](NC(=O)[C@H](N)c3ccccc3)C(=O)N2[C@H]1C(=O)O [AMPICILLIN] | 250 (≈ 715 µM) | 100 (≈ 286 µM) |  | 100 (≈ 286 µM) |  | 100 (≈ 286 µM) | 100 (≈ 286 µM) | 250 (≈ 715 µM) |  | 
25 | O=C(N[C@H](CO)[C@H](O)c1ccc([N+](=O)[O-])cc1)C(Cl)Cl [CHLORAMPHENICOL] | 50 (≈ 155 µM) | 50 (≈ 155 µM) |  | 50 (≈ 155 µM) |  | 50 (≈ 155 µM) | 50 (≈ 155 µM) | 50 (≈ 155 µM) |  | 
26 | N#CC1=C(N)N(c2cc(F)ccc2F)C2=C(C(=O)CCC2)C1c1cc2cc(Cl)ccc2nc1Oc1ccc(C#N)cc1 (stereo unspecified) | 200 (≈ 345 µM) | 100 (≈ 172 µM) | 1000 (≈ 1720 µM) | 100 (≈ 172 µM) | 250 (≈ 431 µM) | 62.5 (≈ 108 µM) | 100 (≈ 172 µM) | 100 (≈ 172 µM) | 100 | 84
